Data reported in paper PMC6172068 (Cancer Science, 2018).
Marks after values point to notes of the source that are not given here.

Test: Safety and tolerability
Type: in vivo, Japanese patients
Method in brief: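 In this open-label study, once-daily oral dosing escalated 20–300 mg/d by Bayesian continual reassessment. DLTs were judged from Cycles 0 and 1, and MTD/RD came from the posterior mean DLT rate plus investigator assessment. Treatment-emergent AEs were graded by NCI-CTCAE v4.0 for seriousness, duration and relatedness. The safety analysis set comprised all patients given ≥1 dose.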

CCc1nc(C(N)=O)c(Nc2ccc(N3CCC(N4CCN(C)CC4)CC3)c(OC)c2)nc1NC1CCOCC1 [gilteritinib]
1 (4.2%) n (%): Bone pain (Grade 1-2, N = 24) | Disseminated intravascular coagulation (Grade 1-2, N = 24) | ECG prolonged QT interval (Grade 1-2, N = 24) | Increased amylase (Grade 1-2, N = 24) | Lung infection (Grade 1-2, N = 24) | Pneumonia (Grade 1-2, N = 24) | Sepsis (Grade 1-2, N = 24)
4 (44.4%) n (%): Drug-related grade ≥3 AEs (200 mg (n = 9))
9 (37.5%) n (%): Elevated liver enzymes (ALT, AST, and alkaline phosphatase) (Grade 1-2, N = 24)
7 (77.8%) n (%): Grade ≥3 AEs (200 mg (n = 9))
2 (8.3%) n (%): Dysesthesia (Grade 1-2, N = 24) | Dysgeusia (Grade 1-2, N = 24) | Elevated ALT (Grade 1-2, N = 24) | Elevated AST (Grade 1-2, N = 24) | Epistaxis (Grade 1-2, N = 24) | Febrile neutropenia (Grade 1-2, N = 24) | Hematoma (Grade 1-2, N = 24) | Hypokalemia (Grade 1-2, N = 24) | Hypotension (Grade 1-2, N = 24) | Hypoxia (Grade 1-2, N = 24) | Insomnia (Grade 1-2, N = 24)
5 (20.8%) n (%): Hypertension (Grade 1-2, N = 24) | Renal impairment (Grade 1-2, N = 24)
0 n (%): AEs leading to discontinuation of the study drug (20 mg (n = 1)) | Deaths (20 mg (n = 1)) | Drug-related AEs leading to discontinuation of the study drug (20 mg (n = 1)) | Drug-related grade ≥3 AEs (20 mg (n = 1)) | Drug-related serious AEs (20 mg (n = 1)) | Serious AE: Acute cholangitis (20 mg (n = 1)) | Serious AE: Bronchopneumonia (20 mg (n = 1)) | Serious AE: Bronchopulmonary aspergillosis (20 mg (n = 1)) | Serious AE: Cardiomyopathy (20 mg (n = 1)) | Serious AE: Device-related infection (20 mg (n = 1)) | Serious AE: Edema (20 mg (n = 1)) | Serious AE: Febrile neutropenia (20 mg (n = 1)) | Serious AE: Increased level of fibrin degradation products (20 mg (n = 1)) | Serious AE: Pneumonia (20 mg (n = 1)) | Serious AE: Sepsis (20 mg (n = 1)) | Serious AE: Subdural hematoma (20 mg (n = 1)) | Serious AEs (20 mg (n = 1)) | Deaths (40 mg (n = 4)) | Serious AE: Acute cholangitis (40 mg (n = 4)) | Serious AE: Bronchopneumonia (40 mg (n = 4)) | Serious AE: Bronchopulmonary aspergillosis (40 mg (n = 4)) | Serious AE: Cardiomyopathy (40 mg (n = 4)) | Serious AE: Febrile neutropenia (40 mg (n = 4)) | Serious AE: Increased level of fibrin degradation products (40 mg (n = 4)) | Serious AE: Sepsis (40 mg (n = 4)) | Serious AE: Subdural hematoma (40 mg (n = 4)) | Serious AE: Bronchopulmonary aspergillosis (80 mg (n = 4)) | Serious AE: Cardiomyopathy (80 mg (n = 4)) | Serious AE: Device-related infection (80 mg (n = 4)) | Serious AE: Edema (80 mg (n = 4)) | Serious AE: Febrile neutropenia (80 mg (n = 4)) | Serious AE: Increased level of fibrin degradation products (80 mg (n = 4)) | Serious AE: Pneumonia (80 mg (n = 4)) | AEs leading to discontinuation of the study drug (120 mg (n = 4)) | Deaths (120 mg (n = 4)) | Drug-related AEs leading to discontinuation of the study drug (120 mg (n = 4)) | Drug-related serious AEs (120 mg (n = 4)) | Serious AE: Acute cholangitis (120 mg (n = 4)) | Serious AE: Bronchopneumonia (120 mg (n = 4)) | Serious AE: Bronchopulmonary aspergillosis (120 mg (n = 4)) | Serious AE: Cardiomyopathy (120 mg (n = 4)) | Serious AE: Device-related infection (120 mg (n = 4)) | Serious AE: Edema (120 mg (n = 4)) | Serious AE: Febrile neutropenia (120 mg (n = 4)) | Serious AE: Increased level of fibrin degradation products (120 mg (n = 4)) | Serious AE: Pneumonia (120 mg (n = 4)) | Serious AE: Sepsis (120 mg (n = 4)) | Serious AE: Subdural hematoma (120 mg (n = 4)) | Serious AEs (120 mg (n = 4)) | Deaths (200 mg (n = 9)) | Serious AE: Acute cholangitis (200 mg (n = 9)) | Serious AE: Bronchopneumonia (200 mg (n = 9)) | Serious AE: Device-related infection (200 mg (n = 9)) | Serious AE: Edema (200 mg (n = 9)) | Serious AE: Pneumonia (200 mg (n = 9)) | Serious AE: Sepsis (200 mg (n = 9)) | Deaths (300 mg (n = 2)) | Drug-related serious AEs (300 mg (n = 2)) | Serious AE: Acute cholangitis (300 mg (n = 2)) | Serious AE: Bronchopneumonia (300 mg (n = 2)) | Serious AE: Bronchopulmonary aspergillosis (300 mg (n = 2)) | Serious AE: Cardiomyopathy (300 mg (n = 2)) | Serious AE: Device-related infection (300 mg (n = 2)) | Serious AE: Edema (300 mg (n = 2)) | Serious AE: Febrile neutropenia (300 mg (n = 2)) | Serious AE: Increased level of fibrin degradation products (300 mg (n = 2)) | Serious AE: Pneumonia (300 mg (n = 2)) | Serious AE: Sepsis (300 mg (n = 2)) | Serious AE: Subdural hematoma (300 mg (n = 2)) | Serious AEs (300 mg (n = 2)) | Anemia (Grade 1-2, N = 24)
2 (50%) n (%): Grade ≥3 AEs (40 mg (n = 4)) | Grade ≥3 AEs (80 mg (n = 4)) | Grade ≥3 AEs (120 mg (n = 4))
3 (12.5%) n (%): Cough (Grade 1-2, N = 24) | Pleural effusion (Grade 1-2, N = 24) | Rash (Grade 1-2, N = 24) | Somnolence (Grade 1-2, N = 24)
7 (29.2%) n (%): Elevated blood lactate dehydrogenase (Grade 1-2, N = 24) | Pyrexia (Grade 1-2, N = 24)
1 (11.1%) n (%): Drug-related AEs leading to discontinuation of the study drug (200 mg (n = 9)) | Serious AE: Bronchopulmonary aspergillosis (200 mg (n = 9)) | Serious AE: Cardiomyopathy (200 mg (n = 9)) | Serious AE: Febrile neutropenia (200 mg (n = 9)) | Serious AE: Increased level of fibrin degradation products (200 mg (n = 9)) | Serious AE: Subdural hematoma (200 mg (n = 9))
4 (16.7%) n (%): Constipation (Grade 1-2, N = 24) | Corneal erosion (Grade 1-2, N = 24) | Headache (Grade 1-2, N = 24) | Nausea (Grade 1-2, N = 24)
3 (75%) n (%): Drug-related AE (40 mg (n = 4)) | Drug-related AE (80 mg (n = 4))
8.3%: patients with a dose decrease (2 patients)
6 (25%) n (%): Diarrhea (Grade 1-2, N = 24) | Elevated blood creatine phosphokinase (Grade 1-2, N = 24)
5 (55.6%) n (%): Serious AEs (200 mg (n = 9))
1 n: AE resulting in permanent discontinuation: pneumonia (40 mg/d) | AE resulting in permanent discontinuation: subdural hematoma (80 mg/d) | DLT: grade 3 tumor lysis syndrome (120 mg/d) | AE resulting in permanent discontinuation: elevated blood creatine phosphokinase (200 mg/d) | AE resulting in permanent discontinuation: delirium (200 mg/d, not considered drug-related) | AE resulting in permanent discontinuation: elevated lactate dehydrogenase (300 mg/d) | AE resulting in permanent discontinuation: pneumonia (300 mg/d)
4 (100%) n (%): Any AE (40 mg (n = 4)) | Any AE (80 mg (n = 4)) | Any AE (120 mg (n = 4)) | Drug-related AE (120 mg (n = 4))
1 (100%) n (%): Any AE (20 mg (n = 1)) | Drug-related AE (20 mg (n = 1)) | Grade ≥3 AEs (20 mg (n = 1))
9 (100%) n (%): Any AE (200 mg (n = 9)) | Drug-related AE (200 mg (n = 9))
2 (100%) n (%): AEs leading to discontinuation of the study drug (300 mg (n = 2)) | Any AE (300 mg (n = 2)) | Drug-related AE (300 mg (n = 2)) | Drug-related AEs leading to discontinuation of the study drug (300 mg (n = 2)) | Drug-related grade ≥3 AEs (300 mg (n = 2)) | Grade ≥3 AEs (300 mg (n = 2))
2 n: DLTs: grade 3 elevated blood lactate dehydrogenase, amylase, blood creatine phosphokinase levels, and syncope (300 mg/d)
29.2%: patients with dose interruptions (7 patients)
1 (25%) n (%): AEs leading to discontinuation of the study drug (40 mg (n = 4)) | Drug-related AEs leading to discontinuation of the study drug (40 mg (n = 4)) | Drug-related grade ≥3 AEs (40 mg (n = 4)) | Drug-related serious AEs (40 mg (n = 4)) | Serious AE: Device-related infection (40 mg (n = 4)) | Serious AE: Edema (40 mg (n = 4)) | Serious AE: Pneumonia (40 mg (n = 4)) | Serious AEs (40 mg (n = 4)) | AEs leading to discontinuation of the study drug (80 mg (n = 4)) | Drug-related AEs leading to discontinuation of the study drug (80 mg (n = 4)) | Drug-related grade ≥3 AEs (80 mg (n = 4)) | Drug-related serious AEs (80 mg (n = 4)) | Serious AE: Acute cholangitis (80 mg (n = 4)) | Serious AE: Bronchopneumonia (80 mg (n = 4)) | Serious AE: Sepsis (80 mg (n = 4)) | Serious AE: Subdural hematoma (80 mg (n = 4)) | Serious AEs (80 mg (n = 4)) | Drug-related grade ≥3 AEs (120 mg (n = 4))
1 (25%) ^a n (%): Deaths (80 mg (n = 4), cause of death considered related to the study drug)
2 (22.2%) n (%): AEs leading to discontinuation of the study drug (200 mg (n = 9)) | Drug-related serious AEs (200 mg (n = 9))
